Results reported in ChEMBL document CHEMBL1135936, “6-[2-(Phosphonomethoxy)alkoxy]pyrimidines with antiviral activity” (J Med Chem, 2002).
pIC50: −log10 of the molar value. Converted amounts (≈) assume the structure as drawn.

What was measured:
unidentified adenovirus [1] = test: Effective concentration for the inhibition of adenovirus; type: functional, organism-based
Method in brief: (§1)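 HEL fibroblasts, confluent, infected on day 0 with 100 CCID50 of human adenovirus type 2 or type 3. After 2 h adsorption at 37 °C, virus was removed and replaced by serial compound dilutions. Cytopathic effect was scored microscopically on day 7-10 p.i. to derive EC50 and minimum cytotoxic concentration.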

CCRF-CEM [2] = test: In vitro cytotoxicity against CCRF-CEM lymphoblastoid cells; type: functional, Homo sapiens
Method in brief: (§2)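 Cells were grown for 72 h at a constant compound concentration of 10 µM, then counted. Growth inhibition is given relative to cell counts in control cultures grown in medium without compound. Lines: mouse L1210 and L929, human HeLaS3 and CCRF-CEM.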

CCRF-CEM [3] = test: Inhibition of Human immunodeficiency virus (HIV) -1 III B strain induced cytopathicity in CEM cell line; type: functional, cell-based
Method in brief: (§3)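 CEM cells were infected with 100 CCID50 per mL of HIV-1 (IIIB) or HIV-2 (ROD). Cells were seeded into wells containing dilutions of compound and incubated 4 days at 37 °C. CEM giant cell formation was then examined microscopically.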

CCRF-CEM [4] = test: Inhibition of Human immunodeficiency virus (HIV)-2 ROD strain induced cytopathicity in CEM cell line; type: functional, cell-based; method in brief: as §3
[5] = test system: Moloney murine sarcoma virus; test: Inhibition of moloney sarcoma virus (MSV) induced cytopathicity in C3H/3T3 embryo fibroblast cells; type: functional, organism-based
Method in brief: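 C3H/3T3 murine embryo fibroblasts were seeded in 48-well plates and infected 24 h later with 80 focus-forming units of MSV. MSV stock was prepared from tumours in NMRI mice. Virus adsorbed for 10-120 min at 37 °C, then fresh medium with compound dilutions was added. Transformation was examined microscopically after 6 days.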

E6SM [6] = test: Inhibition of Herpes simplex virus-1, KOS strain induced cytopathicity in E6SM cell line; type: functional, cell-based; settings: Homo sapiens
Method in brief: (§4)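 Inhibition of virus-induced cytopathicity in confluent cell cultures in 96-well plates inoculated with 100 CCID50 of virus; 1 CCID50 is the virus dose infecting 50% of cultures. EC50 is based on reduction of cytopathicity.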

E6SM [7] = test: Inhibition of Herpes simplex virus-2 (G strain) induced cytopathicity in E6SM cell line; type: functional, cell-based; settings: Homo sapiens; method in brief: as §4
E6SM [8] = test: Inhibition of thymidine kinase deficient Herpes simplex virus-1 VMW 1837 strain induced cytopathicity in E6SM cell line; type: functional, cell-based; settings: Homo sapiens; method in brief: as §4
Human alphaherpesvirus 3 = test: Inhibition of Thymidine kinase deficient (TK-) Varicella-Zoster virus (VZV) 07/1 strain induced cytopathicity n HEL cell line; type: functional, organism-based; settings: Human alphaherpesvirus 3, tk-07, HEL; method in brief: as §4
HEL [9] = test: Inhibition of Thymidine kinase deficient (TK-) Varicella-Zoster virus (VZV) YS/R strain induced cytopathicity in HEL cell line; type: functional, cell-based; settings: Homo sapiens; method in brief: as §4
HEL [10] = test: Inhibition of Varicella-Zoster virus (VZV) OKA strain induced cytopathicity in HEL cell line; type: functional, cell-based; settings: Homo sapiens; method in brief: as §4
HEL [11] = test: Inhibition of Varicella-Zoster virus (VZV) YS strain induced cytopathicity in HEL cell line; type: functional, cell-based; settings: Homo sapiens; method in brief: as §4
HeLa [12] = test: (§5) In vitro cytotoxicity against human cervix carcinoma HeLa S3 cells; type: functional; parameters: concentration or dose not given beside the values; method in brief: as §2
L929 [13] = test: (§6) In vitro cytotoxicity against murine L929 cells; type: functional, Mus musculus; parameters: concentration or dose not given beside the values; method in brief: as §2
L1210 [14] = test: (§7) In vitro cytotoxicity against L1210 mouse leukemia cells; type: functional; parameters: concentration or dose not given beside the values; method in brief: as §2
CCRF-CEM [15] = test: (§8) In vitro cytotoxicity against CCRF-CEM T lymphoblastoid cells; type: functional, Homo sapiens; parameters: concentration or dose not given beside the values; method in brief: as §2
CCRF-CEM [16] = test: Inhibitory activity against CCRF-CEM cells; type: functional, cell-based; settings: Homo sapiens
Method in brief: (§9)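 CCRF-CEM, L1210 and L929 cells were grown with compound for 72 h and then counted. Cell growth inhibition is expressed relative to untreated control cultures, and IC50 is given in µM.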

L1210 [17] = test: Inhibitory activity against L1210 cells; type: functional, cell-based; settings: Mus musculus; method in brief: as §9
L929 [18] = test: Inhibitory activity against L929 cells; type: functional, cell-based; settings: Mus musculus; method in brief: as §9
HEL [19] = test: Inhibitory activity against HEL cell proliferation; type: functional, cell-based; settings: Homo sapiens
CCRF-CEM [20] = test: as §8; type: functional, Homo sapiens; method in brief: as §2
L929 [21] = test: as §6; type: functional, Mus musculus; method in brief: as §2
L1210 [22] = test: as §7; type: functional; method in brief: as §2
unidentified adenovirus [23] = test: In vitro antiadenovirus activity; type: functional, organism-based; method in brief: as §1
HeLa [24] = test: as §5; type: functional; method in brief: as §2

SMILES	EC50 (CCRF-CEM [3]) [µg/mL]	EC50 (CCRF-CEM [4]) [µg/mL]	EC50 [5] [µg/mL]	EC50 (E6SM [6]) [µg/mL]	EC50 (E6SM [7]) [µg/mL]	EC50 (E6SM [8]) [µg/mL]	EC50 (Human alphaherpesvirus 3) [µg/mL]	EC50 (HEL [9]) [µg/mL]	EC50 (HEL [10]) [µg/mL]	EC50 (HEL [11]) [µg/mL]	Control (HeLa [12]) [%]	Control (L929 [13]) [%]	Control (L1210 [14]) [%]	Control (CCRF-CEM [15]) [%]	further results
Nc1ncnc2c1ncn2C[C@@H](CO)OCP(=O)(O)O															EC50 (unidentified adenovirus [1]): 0.24 µg/mL (≈ 0.792 µM)
Nc1cc(OCCOCP(=O)(O)O)ncn1	> 100	> 100	13 (≈ 52.2 µM)	> 16	> 16	> 16	> 50	> 50	> 50	> 50	86	84	81		Control (CCRF-CEM [2]): 95%
CN(C)c1cc(=O)n(CCOCP(=O)(O)O)c(N)n1	> 100	> 100	105 (≈ 359 µM)	> 80	> 80	> 80	> 50	> 50	> 50	> 50	92	99	90	98	
CSc1nc(N)cc(OCCOCP(=O)(O)O)n1	51 (≈ 173 µM)	33 (≈ 112 µM)	> 40	> 80	> 80	> 80	> 50	> 50	> 50	> 50	79	92	96	87	
Nc1cc(=O)n(CCOCP(=O)(O)O)c(N)n1	80 (≈ 303 µM)	25 (≈ 94.6 µM)	2.92 (≈ 11.1 µM)	240 (≈ 908 µM)	> 400	> 400	> 50	> 50	32 (≈ 121 µM)	> 50	93	96	76	95	
Nc1nc(O)cc(NC2CC2)n1	> 100	> 100	133 (≈ 800 µM)	> 400	> 400	> 400	> 50	> 50	> 50	> 50					
Nc1cc(OCCOCP(=O)(O)O)nc(N)n1	0.8 (≈ 3.03 µM)	0.43 (≈ 1.63 µM)	0.04 (≈ 0.151 µM)	6.5 (≈ 24.6 µM)	24 (≈ 90.8 µM)	9.6 (≈ 36.3 µM)	2.5 (≈ 9.46 µM)	1.6 (≈ 6.06 µM)	1.2 (≈ 4.54 µM)	1.1 (≈ 4.16 µM)	89	61	62	63	pIC50 (CCRF-CEM [16]): 4.91; pIC50 (L1210 [17]): 4.60; pIC50 (L929 [18]): 4.60; IC50 (HEL [19]): 50 µg/mL (≈ 189 µM)
CC(C)OP(=O)(COCCSc1cc(N)nc(N)n1)OC(C)C	47 (≈ 129 µM)	52 (≈ 143 µM)		> 400	> 400	> 400	> 50	> 50	> 50	> 50					
Nc1cc(O)ncn1	> 100	> 100		> 400	> 400	> 400	> 50	> 50	> 50	> 50					
Nc1nc(NC2CC2)cc(=O)n1CCOCP(=O)(O)O	> 100	> 100		> 16	> 16	> 16	> 50	> 50	> 50	> 50					
Nc1nc(OCCOCP(=O)(O)O)cc(OCCOCP(=O)(O)O)n1	57 (≈ 141 µM)	80 (≈ 198 µM)	43 (≈ 107 µM)	240 (≈ 595 µM)	> 400	240 (≈ 595 µM)	> 50	> 50	50 (≈ 124 µM)	> 50	72	56	77	109	
CN(C)c1cc(O)nc(N)n1	> 100	> 100	132 (≈ 856 µM)	> 400	> 400	> 400	> 50	> 50	> 50	> 50					
Nc1nc(OCCOCP(=O)(O)O)cc(=O)n1CCOCP(=O)(O)O	> 100	> 100	107 (≈ 265 µM)	> 400	> 400	> 400	> 50	> 50	> 50	> 50	72				Control (CCRF-CEM [20]): 101%; Control (L929 [21]): 77%; Control (L1210 [22]): 80%
CC(C)OP(=O)(COCCOc1cc(N)ncn1)OC(C)C	> 20	> 20		> 400	> 400	> 400	> 50	> 50	> 50	> 50					
Nc1cc(SCCOCP(=O)(O)O)nc(N)n1	5.5 (≈ 19.6 µM)	3 (≈ 10.7 µM)	1.7 (≈ 6.07 µM)	29 (≈ 103 µM)	≥ 80	48 (≈ 171 µM)	20 (≈ 71.4 µM)	15 (≈ 53.5 µM)	7.5 (≈ 26.8 µM)	7 (≈ 25 µM)	98	88	83	89	EC50 (unidentified adenovirus [23]): 78 µg/mL (≈ 278 µM); EC50 (HEL [19]): 50 µg/mL (≈ 178 µM)
Cc1cc(=O)n(CCOCP(=O)(O)O)c(N)n1	> 100	> 100	122 (≈ 464 µM)	> 400	> 400	> 400	> 50	> 50	> 50	> 50	83	81	95	100	
CN(C)c1cc(OCCOCP(=O)(O)O)nc(N)n1	> 100	> 100	133 (≈ 455 µM)	> 400	> 400	> 400	> 50	> 50	> 50	> 50	89	104	88	104	
Nc1cc(=O)n(CCOCP(=O)(O)O)cn1	> 100	> 100	138 (≈ 554 µM)	> 400	> 400	> 400	> 50	> 50	> 50	> 50	94	90	98	86	
Cc1cc(OCCOCP(=O)(O)O)nc(N)n1	> 100	> 100	89 (≈ 338 µM)	> 400	> 400	> 400	> 50	> 50	> 50	> 50	87	85	99	95	
Nc1cc(O)nc(SCCOCP(=O)(O)O)n1	> 100	> 100	72 (≈ 256 µM)	240 (≈ 853 µM)	> 400	> 400	> 50	> 50	> 50	> 50					
Nc1nc(NC2CC2)cc(OCCOCP(=O)(O)O)n1	> 100	> 100	> 40	240 (≈ 789 µM)	> 80	240 (≈ 789 µM)	> 50	> 50	> 20	> 50					Control (CCRF-CEM [20]): 87%; Control (HeLa [24]): 88%; Control (L929 [21]): 93%; Control (L1210 [22]): 71%
Nc1ncnc2c1ncn2CCOCP(=O)(O)O [ADEFOVIR]	1.8 (≈ 6.59 µM)	2.5 (≈ 9.15 µM)	0.25 (≈ 0.915 µM)	7 (≈ 25.6 µM)	7 (≈ 25.6 µM)	7 (≈ 25.6 µM)	10 (≈ 36.6 µM)	10 (≈ 36.6 µM)	10 (≈ 36.6 µM)	10 (≈ 36.6 µM)					
Nc1nc(N)c2ncn(CCOCP(=O)(O)O)c2n1 [PMEDAP]															EC50 (unidentified adenovirus [1]): 47 µg/mL (≈ 163 µM)
